Data set [1] is described as follows: Displacement of [3H]Ro15-1788 from GABA-A receptor benzodiazepine binding site in bovine cerebral cortex membranes after 1 hr. Type of data set: cell membranes, Bos taurus, Membrane. (In general: Displacement assays read how much labelled ligand stays bound in the presence of the test substance.)
Data set [2] deals with Mus musculus. Description: Antiamnesic activity in CD1 albino mouse assessed as reversal of scopolamine-induced amnesia at 1 mg/kg, po administered 30 mins prior to scopolamine challenge measured after 24 hrs by passive avoidance test. It counts as functional, organism-based. Further details: dose 1 mg/kg. The essentials: (§1)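 Step-through passive avoidance in male CD-1 mice (22–24 g). Test drugs were given po, suspended in 1% carboxymethylcellulose at 10 ml/kg, 30 min before the training session. For the antiamnesic arm, scopolamine 1.5 mg/kg was injected immediately after punishment. Retention latency was compared with CMC-treated controls, n = 10–12 mice per group.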

In data set [3] the test system is Mus musculus. Description: Anxiolytic activity in CD1 albino mouse assessed as increase in time spent in illuminated side at 10 to 30 mg/kg, po administered 30 mins prior to testing measured for 5 mins by light-dark box test. Type of data set: functional, organism-based. In a few lines:
(§2)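 Light/dark box: two equal acrylic compartments, one lit by a 60 W lamp, joined by a floor-level opening. Male CD-1 mice were dosed po in 1% CMC 30 min before the test, then placed in the centre of the lit side facing away from the dark side. Over 5 min, transfers and time in the light side were recorded, n = 8 mice per group.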

In data set [4] the test system is Rattus norvegicus. The experiment in a line: Procognitive effect in Harlan Wistar rat assessed as exploring time of familiar rat during social investigatory behaviour at 10 mg/kg, po administered 30 mins prior to testing measured for 5 mins by social learning test (reference value: 27.6 secs). Type of data set: functional.
Data set [5] deals with Mus musculus. Description: Neurotoxicity in CD1 albino mouse assessed as decrease in number of falls from rotating rod at 30 mg/kg, po by rota-rod test relative to control. It counts as toxicity, organism-based. Further details: dose 30 mg/kg, route oral. Conditions: in vivo, TDE = time-dependent effect. The essentials:
(§3)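 Motor coordination was tested on a rota-rod turning at 24 rpm in male CD-1 mice dosed po in 1% CMC. Falls within 30 s were counted at a pretest and at 15, 30, 45 and 60 min after dosing. Each value is the mean of five mice, compared with CMC-treated controls.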

The subject of data set [6] is Rattus norvegicus. Description: Procognitive effect in Harlan Wistar rat assessed as decrease in exploring time of unfamiliar rat during social investigatory behaviour at 10 mg/kg, po administered 30 mins prior to testing measured for 5 mins by social learning test relative to control. Further details: dose 10 mg/kg. It counts as functional, organism-based.
Data set [7] deals with Mus musculus. Description: Cognitive enhancing effect in CD1 albino mouse assessed as increase in retention latency at 1 to 10 mg/kg, po administered 30 mins prior to testing measured after 24 hrs by passive avoidance test relative to control. Type of data set: functional, organism-based. In a few lines: as §1
Data set [8] has as its system Mus musculus. Description: Anticonvulsant activity in CD1 albino mouse assessed as protection against pentylenetetrazole-induced convulsions at 10 mg/kg, po administered 30 mins prior to pentylenetetrazole challenge measured over 30 mins (reference value: 7.1%). It counts as functional.
Data set [9] relates to Rattus norvegicus. Description: Procognitive effect in Harlan Wistar rat assessed as decrease in exploring time of unfamiliar rat during social investigatory behaviour at 30 mg/kg, po administered 30 mins prior to testing measured for 5 mins by social learning test relative to control. Further details: dose 30 mg/kg. It counts as functional, organism-based.
The subject of data set [10] is Rattus norvegicus. Description: Procognitive effect in Harlan Wistar rat assessed as exploring time of familiar rat during social investigatory behaviour at 30 mg/kg, po administered 30 mins prior to testing measured for 5 mins by social learning test (reference value: 27.6 secs). It counts as functional.
For another data set, the species on record is Bos taurus. Description: Displacement of [3H]Ro15-1788 from GABA-A receptor benzodiazepine binding site in bovine cerebral cortex membranes at 10 uM after 1 hr. It counts as cell membranes. Conditions: Membrane.
Data set [11] concerns Mus musculus. Description: Anxiolytic activity in CD1 albino mouse assessed as increase in time spent in illuminated side at 10 mg/kg, po administered 30 mins prior to testing measured for 5 mins by light-dark box test. Type of data set: functional, organism-based. Further details: dose 10 mg/kg. The essentials: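 Male CD-1 mice (22–24 g) were dosed po at 10 ml/kg with drug suspended in 1% carboxymethylcellulose, 30 min before the test. Each mouse was placed in the centre of the lit compartment of a two-compartment light/dark box, facing away from the dark side, and explored for 5 min. Transfers and time in the light side were recorded. Values are means of eight mice, analysed by ANOVA with Scheffé post-hoc.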

Data set [12] has as its system Mus musculus. Description: Anxiolytic activity in CD1 albino mouse assessed as increase in time spent in illuminated side at 10 mg/kg, po administered 30 mins prior to testing measured for 5 mins by light-dark box test in presence of flumazenil. It counts as functional, organism-based. Further details: dose 10 mg/kg. The essentials:
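This is the mouse light/dark box (male CD-1, 22–24 g) with flumazenil added at 100 mg/kg po. Drugs were suspended in 1% CMC and given po at 10 ml/kg, 30 min before testing. Mice started in the centre of the lit side and explored for 5 min. Transfers and time in the light side were scored. Values are means of eight mice, compared with flumazenil-treated mice.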

Data set [13] deals with Mus musculus. Description: Neurotoxicity in CD1 albino mouse assessed as decrease in number of falls from rotating rod at 10 mg/kg, po by rota-rod test relative to control. Type of data set: toxicity, organism-based. Further details: dose 10 mg/kg, route oral. The conditions noted are these: in vivo, TDE = time-dependent effect. In a few lines:
as §3
On the technique in general: The rotarod test checks motor coordination on a turning rod.

The subject of data set [14] is Mus musculus. Description: Antiamnesic activity in CD1 albino mouse assessed as reversal of scopolamine-induced amnesia at 3 mg/kg, po administered 30 mins prior to scopolamine challenge measured after 24 hrs by passive avoidance test. Further details: dose 3 mg/kg. Type of data set: functional, organism-based.
In data set [15] the test system is Mus musculus. The experiment in a line: Cognitive enhancing effect in CD1 albino mouse assessed as increase in retention latency at 3 to 30 mg/kg, po administered 30 mins prior to testing measured after 24 hrs by passive avoidance test relative to control. It counts as functional, organism-based. In a few lines: as §1
Data set [16] has as its system Mus musculus. Description: Cognitive enhancing effect in CD1 albino mouse assessed as increase in retention latency at 1 to 30 mg/kg, po administered 30 mins prior to testing measured after 24 hrs by passive avoidance test relative to control. Type of data set: functional, organism-based. In a few lines: as §1
Data set [17] relates to Rattus norvegicus. The experiment in a line: Procognitive effect in Harlan Wistar rat assessed as decrease in exploring time of unfamiliar rat during social investigatory behaviour at 10 to 100 mg/kg, po administered 30 mins prior to testing measured for 5 mins by social learning test relative to control. It counts as functional, organism-based.
Data set [18] concerns Rattus norvegicus. Description: Procognitive effect in Harlan Wistar rat assessed as exploring time of familiar rat during social investigatory behaviour at 100 mg/kg, po administered 30 mins prior to testing measured for 5 mins by social learning test (reference value: 27.6 secs). Type of data set: functional.
For data set [19], the system named is Mus musculus. The experiment in a line: Anxiolytic activity in CD1 albino mouse assessed as increase in time spent in illuminated side at 30 mg/kg, po administered 30 mins prior to testing measured for 5 mins by light-dark box test. It counts as functional, organism-based. Further details: dose 30 mg/kg. In a few lines: as §2
The subject of data set [20] is Mus musculus. Description: Cognitive enhancing effect in CD1 albino mouse assessed as increase in retention latency at 1 to 100 mg/kg, po administered 30 mins prior to testing measured after 24 hrs by passive avoidance test relative to control. Type of data set: functional, organism-based. In a few lines: as §1

Activity calls are given as the source filed them. The rule behind the calls is not given here.

What is called Ki is a dissociation constant, usually derived from enzyme kinetics or from competition with a known ligand. Low values mean a stronger hold on the target, high ones a looser hold on the target. In general, inhibition refers to the change of the read-out against control, counted positive when it falls. A lower inhibition goes with a response near the control.

`Cc1cnn2c1n[n+]([O-])c1ccc(Cl)cc12` came in with a Ki in data set [1] of 315 nM.
As to `[O-][n+]1nc2c(-c3ncn[nH]3)cnn2c2cc(OCc3ccccc3)ccc21`, the outcome with Mus musculus [2], in the data set with Mus musculus [3] and with Mus musculus [7] was Active. Moreover, the Time in the data set with Rattus norvegicus [4] was 40.3 s. Also, the figures for the Activity entry in the data set on Mus musculus [5] and in the data set with Mus musculus [8] were “tde” and 0%, respectively. The outcome in the data set on Rattus norvegicus [6] was inactive. This compound also returned a Ki in data set [1] of 325 nM.
`[O-][n+]1nc2c(I)cnn2c2cc(NCc3ccccn3)ccc21`: the Ki in data set [1] is 0.72 nM.
Still for that read-out and setting: for `CN(C)/C=N/C(=O)c1cnn2c1n[n+]([O-])c1ccc(OCc3ccncc3)cc12` the value was 515 nM; for `CN(C)/C=N/C(=O)c1cnn2c1n[n+]([O-])c1ccc(OCc3cccs3)cc12`, 620 nM; for `[O-][n+]1nc2c(-c3ncn[nH]3)cnn2c2cc(OCc3ccncc3)ccc21`, 168 nM.
Still for that read-out and setting: then `NC(=O)c1cnn2c1n[n+]([O-])c1ccc(OCc3ccccc3)cc12`, with 324 nM.
Compound `[O-][n+]1nc2c(I)cnn2c2cc(NCc3ccncc3)ccc21` yielded a Ki in data set [1] of 0.33 nM.
`Cc1noc(-c2cnn3c2n[n+]([O-])c2ccc(OCc4cccs4)cc23)n1`: affinity in data set [1] was put at a Ki of 1620 nM.
The same measure, in the same setting: then `Cc1cnn2c1n[n+]([O-])c1ccc(OCc3ccco3)cc12`, with 30.9 nM.
In the case of `NC(=O)CN1CCCC1=O` [PIRACETAM], in the data set with Rattus norvegicus [9], the outcome was inactive. For the same compound, the Time with Rattus norvegicus [10] is 46.3 s.
As for `Cn1ncnc1-c1cnn2c1n[n+]([O-])c1ccc(OCc3ccccc3)cc12`, the inhibition in the data set filed under Bos taurus was 46%.
In data set [1], `[O-][n+]1nc2c(I)cnn2c2cc(NCc3ccco3)ccc21` displayed a Ki of 0.23 nM.
On the same count and under the same terms, for `NC(=O)c1cnn2c1n[n+]([O-])c1ccc(OCc3ccncc3)cc12` the value was 1200 nM.
`CN1C(=O)CN=C(c2ccccc2)c2cc(Cl)ccc21` [DIAZEPAM]: the outcome in the data set with Mus musculus [11] was Active. Besides, the result with Mus musculus [12] was inactive. The Activity entry in the data set with Mus musculus [13] is reported as “tde”; in the data set on Mus musculus [8], 100%.
As for `Cc1cnn2c1n[n+]([O-])c1ccc(OCc3ccnc(Cl)c3)cc12`, the Ki in data set [1] stood at 7.49 nM.
In the case of `Cc1noc(-c2cnn3c2n[n+]([O-])c2ccc(OCc4ccncc4)cc23)n1`, the result in the data set on Mus musculus [3], in the data set with Mus musculus [14] and with Mus musculus [15] was Active. Further, the Time in the data set with Rattus norvegicus [4] is 44.6 s. Also, the Activity entry in the data set on Mus musculus [5] is on record as “tde”; in the data set on Mus musculus [8], 10%. In addition, in the data set on Rattus norvegicus [6], the outcome was inactive. The same compound gave a Ki in [1] of 453 nM.
`CN(C)/C=N/C(=O)c1cnn2c1n[n+]([O-])c1ccc(OCc3ccccc3)cc12` displayed a Ki in data set [1] of 86.6 nM.
The same measure, in the same setting: for `NC(=O)c1cnn2c1n[n+]([O-])c1ccc(OCc3cccs3)cc12` the value was 960 nM; for `[O-][n+]1ccc(COc2ccc3c(c2)n2ncc(I)c2n[n+]3[O-])cc1`, 20.4 nM.
For `Cc1noc(-c2cnn3c2n[n+]([O-])c2ccc(OCc4ccccc4)cc23)n1`, the result in the data set on Mus musculus [2], with Mus musculus [3] and in the data set with Mus musculus [16] was Active. In the data set on Rattus norvegicus [4], the Time is recorded as 43.1 s. The figures for the Activity entry in the data set with Mus musculus [5] and with Mus musculus [8] were “tde” and 10%, respectively. Further, the outcome in the data set with Rattus norvegicus [6] was inactive. The compound further gave a Ki in [1] of 70.7 nM.
Consider `[O-][n+]1nc2c(I)cnn2c2cc(OCc3cccs3)ccc21`, for which the outcome in the data set with Rattus norvegicus [17] was inactive. The result in the data set with Mus musculus [2], in the data set with Mus musculus [19] and with Mus musculus [20] was Active. In addition, the values for the Time in the data set with Rattus norvegicus [4], in the data set with Rattus norvegicus [18] and with Rattus norvegicus [10] were 32.5 s, 41.9 s and 42.3 s, respectively. Also, the Activity entry in the data set with Mus musculus [5] is on record as “tde”; in the data set on Mus musculus [8], 0%.
With `Cn1cnc(-c2cnn3c2n[n+]([O-])c2ccc(OCc4ccccc4)cc23)n1`, the inhibition in the data set filed under Bos taurus was 50%.
In data set [1], `Cc1cnn2c1nnc1ccc(Cl)cc12` showed a Ki of 400 nM.

Values taken from ChEMBL document CHEMBL2346497, “Synthesis of novel cognition enhancers with pyrazolo[5,1-c][1,2,4]benzotriazine core acting at γ-aminobutyric acid type A (GABA(A)) receptor” (Bioorg Med Chem, 2013).
